Results published in ChEMBL document CHEMBL1137343, “4-arylazo-3,5-diamino-1H-pyrazole CDK inhibitors: SAR study, crystal structure in complex with CDK2, selectivity, and cellular effects” (J Med Chem, 2006).
Calls of active or inactive are those of the source. The rule behind the calls is not given here.

Columns and labels:
[1] = system: HT-29; test: Cell cycle arrest in HT29 cells by accumulation at G0/G1 phase at 50 uM after 3 hrs; type: functional, Homo sapiens
Method in brief: (§1)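 Subconfluent, asynchronous HT-29 cells were treated 3, 6 or 12 h, then pulsed with 10 µM BrdU for 30 min at 37 °C. Cells were fixed in ice-cold 70% ethanol, DNA denatured in 2 M HCl and neutralised with borate. Staining used FITC anti-BrdU, then propidium iodide (0.1 mg/mL) with RNase A. Analysis by flow cytometry with 488 nm laser.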

[2] = system: HT-29; test: Cell cycle arrest in HT29 cells by accumulation at S phase at 50 uM after 6 hrs; type: functional, Homo sapiens; method in brief: as §1
[3] = system: HOS; test: Viability of HOS cells at 100 uM; type: functional, Homo sapiens
Method in brief: (§2)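 Cells grown in DMEM with 10% FCS and 4 mM glutamine at 37 °C, plated in 96-well format, preincubated 12 h, then exposed 72 h. Live cells measured by Calcein AM (1 h) fluorescence at 485/538 nm; % viable cells given at 100 µM compound.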

[4] = system: G-361; test: Viability of G361 cells at 100 uM; type: functional, Homo sapiens; method in brief: as §2
[5] = molecular target: Cyclin-dependent kinase 2/cyclin A (Homo sapiens, UniProt P24941); test: Inhibition of CDK2/Cyclin A in presence of 100 uM ATP; type: protein-complex assay
[6] = molecular target: Cyclin-dependent kinase 2/cyclin E (Homo sapiens) (UniProt P24864+P24941+O96020); test: Activity of CDK2/Cyclin E at 10 uM; type: protein-complex assay
[7] = system: HT-29; test: Inhibition of CEA mRNA synthesis in HT29 cells measured as number of copies per 10^6 cells by RT PCR at 50 uM after 3 hrs; type: functional, Homo sapiens
Method in brief: (§3)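 HT-29 cells were treated 3, 6 or 12 h; total RNA extracted with TRI reagent. 3 µg RNA reverse-transcribed with random primers and M-MLV RT at 42 °C for 60 min. CEA transcripts quantified by TaqMan real-time PCR: 50 cycles of 95 °C 15 s and 65 °C 15 s. Absolute copies came from amplicon standards of 30 to 10^6 copies, expressed per 10^6 cells. Samples run in duplicate PCR; values average of four determinations ± SD.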

[8] = system: HT-29; test: Inhibition of CEA mRNA synthesis in HT29 cells measured as number of copies per 10^6 cells by RT PCR at 50 uM after 6 hrs; type: functional, Homo sapiens; method in brief: as §3
[9] = system: HT-29; test: Inhibition of CEA mRNA synthesis in HT29 cells measured as number of copies per 10^6 cells by RT PCR at 50 uM after 12 hrs; type: functional, Homo sapiens; method in brief: as §3
[10] = system: HT-29; test: Inhibition of EpCAM mRNA synthesis in HT29 cells measured as number of copies per 10^6 cells by RT PCR at 50 uM after 12 hrs; type: functional, Homo sapiens
Method in brief: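 HT-29 cells (5 × 10⁶) treated for 3, 6 or 12 h; total RNA extracted with TRI reagent, 3 µg reverse transcribed with random primers and M-MLV RT (42 °C, 60 min). Absolute transcript copies quantified by TaqMan real-time PCR, 50 cycles, against diluted gene-specific amplicon standards (30–1 000 000 copies); duplicate PCR per sample; values are means of four determinations ± SD.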

[11] = system: HT-29; test: Cell cycle arrest in HT29 cells by accumulation at G0/G1 phase at 50 uM after 12 hrs; type: functional, Homo sapiens; method in brief: as §1
[12] = system: HT-29; test: Cell cycle arrest in HT29 cells by accumulation at S phase at 50 uM after 12 hrs; type: functional, Homo sapiens; method in brief: as §1
[13] = system: HT-29; test: Cell cycle arrest in HT29 cells by accumulation at G2/M phase at 50 uM after 12 hrs; type: functional, Homo sapiens; method in brief: as §1
[14] = system: MCF7; test: Increase in p53 expression level in MCF7 cells at 100 uM after 24 hrs; type: functional, cell-based; settings: Homo sapiens
Method in brief: (§4)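 MCF7 cells were treated 24 h, lysed in Laemmli buffer and run on 10% SDS-PAGE. Proteins were blotted to nitrocellulose; loading checked with Ponceau-S; blocked with 5% milk in PBS-Tween. Specific antibodies applied overnight (pRb phosphosites Ser780, Ser807, Thr821; p53; p21WAF1), then peroxidase secondary at 1:2000 with ECL detection.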

[15] = system: MCF7; test: Increase in p21 WAF1 expression level in MCF7 cells at 50 uM after 24 hrs; type: functional, cell-based; settings: Homo sapiens; method in brief: as §4

`Nc1n[nH]c(N)c1/N=N/c1ccc(O)cc1` was tested, and the Activity [1] was 32.9%, the Activity [2] was 54.2% and the Activity [3] was 22%. For the same compound, the Activity [4] was 8.3%, the IC50 [5] was 69 µM and the residual activity [6] was 31%. It also gave an Activity [7] of 27900, an Activity [8] of 22620 and an Activity [9] of 12005. The Activity [10] was 2951620, the Activity [11] was 27.2% and the Activity [12] was 66%. For the same compound, the Activity [13] was 6.8%, the Activity [14] was “Active” and the Activity [15] was “Active”.
